Columns and labels:
[1] = biological target: T1, Prostaglandin G/H synthase 1 (Homo sapiens, UniProt P23219); test: Inhibition of human Prostaglandin G/H synthase 1 at 10 ug/mL expressed as mean percent inhibition of control PGE-2 production
Summary of the method: (§1)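 Human COX-1 and COX-2 genes expressed in a baculovirus system; microsomes prepared from High Five insect cells and used as the enzyme source. Activity read as PGE2 production. Each dose run in duplicate wells within each experiment, and values given as mean percent inhibition of control PGE2.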

[2] = biological target: T1, Prostaglandin G/H synthase 1; test: Inhibition of human Prostaglandin G/H synthase 1 at 1 ug/mL expressed as mean percent inhibition of control PGE-2 production; summary of the method: as §1
[3] = biological target: T1, Prostaglandin G/H synthase 1; test: Inhibition of human Prostaglandin G/H synthase 1 at 0.1 ug/mL expressed as mean percent inhibition of control PGE-2 production; summary of the method: as §1

T1 sequence (P23219 whole entry): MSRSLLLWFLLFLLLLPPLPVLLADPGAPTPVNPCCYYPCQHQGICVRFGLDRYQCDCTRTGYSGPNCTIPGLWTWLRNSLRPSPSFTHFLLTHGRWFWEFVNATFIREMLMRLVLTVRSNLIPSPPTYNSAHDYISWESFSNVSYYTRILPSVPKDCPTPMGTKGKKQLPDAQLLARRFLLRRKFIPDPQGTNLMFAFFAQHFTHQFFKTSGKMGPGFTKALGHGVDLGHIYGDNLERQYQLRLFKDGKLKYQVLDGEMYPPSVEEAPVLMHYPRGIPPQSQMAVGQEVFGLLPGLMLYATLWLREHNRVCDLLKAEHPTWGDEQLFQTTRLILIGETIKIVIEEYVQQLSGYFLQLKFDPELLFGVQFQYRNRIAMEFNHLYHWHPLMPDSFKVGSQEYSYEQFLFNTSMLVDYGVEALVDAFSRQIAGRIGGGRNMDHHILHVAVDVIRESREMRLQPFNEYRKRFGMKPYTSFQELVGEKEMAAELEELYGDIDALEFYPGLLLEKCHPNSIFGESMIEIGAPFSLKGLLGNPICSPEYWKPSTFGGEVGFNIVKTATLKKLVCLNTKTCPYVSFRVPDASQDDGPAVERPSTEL

Row | Structure (SMILES) | inhibition [1] [%] | inhibition [2] [%] | inhibition [3] [%]
1 | CN1C(C(=O)Nc2ccc(Cl)cc2)=C(O)c2cc(F)ccc2S1(=O)=O | 40 | 16 | 6
2 | CN1C(C(=O)Nc2ccccn2)=C(O)c2ccc(F)cc2S1(=O)=O | 74 | 26 | 3
3 | Cc1cnc(NC(=O)C2=C(O)c3ccc(F)cc3S(=O)(=O)N2C)s1 | 82 | 36 | -4
4 | CN1C(C(=O)Nc2nccs2)=C(O)c2ccc3ccccc3c2S1(=O)=O | 100 | 100 | 75
5 | CN1C(C(=O)Nc2nccs2)=C(O)c2c(c3cc(Cl)ccc3n2C)S1(=O)=O | 95 | 80 | 16
6 | Cc1cnc(NC(=O)C2=C(O)c3sc(C)cc3S(=O)(=O)N2C)s1 | 93 | 68 | 31
7 | CN1C(C(=O)Nc2nc3ccccc3s2)=C(O)c2ccccc2S1(=O)=O | 95 | 49 | 13
8 | CCc1cnc(NC(=O)C2=C(O)c3ccccc3S(=O)(=O)N2C)s1 | 30 | 23 | -4
9 | CN1C(C(=O)Nc2ccccn2)=C(O)c2ccccc2S1(=O)=O | 35 | 10 | -7
10 | Cc1cnc(NC(=O)C2=C(O)c3sc4cc(Cl)ccc4c3S(=O)(=O)N2C)s1 | 100 | 100 | 58
11 | CN1C(C(=O)Nc2ccccn2)=C(O)c2sc3cc(Cl)ccc3c2S1(=O)=O | 93 | 100 | 69
12 | CN1C(O)=C(C(=O)Nc2ccccc2)c2ccccc2S1(=O)=O | 100 | 92 | 65
13 | CN1C(O)=C(C(=O)Nc2ccc(Br)cc2)c2cc(Cl)ccc2S1(=O)=O | 97 | 97 | 33
14 | Cc1ccc2c(c1)S(=O)(=O)N(C)C(O)=C2C(=O)Nc1ccccc1Cl | 97 | 98 | 63
15 | Cc1cnc(NC(=O)C2=C(O)c3ccccc3S(=O)(=O)N2)s1 | 41 | 18 | 14
16 | Cc1cnc(N/C(O)=C2\C(=O)N(Cc3ccccc3)C(=O)c3ccc(Cl)cc32)s1 | 83 | 35 | 8
17 | CN1C(O)=C(C(=O)Nc2nccs2)c2c(ccc3ccccc23)S1(=O)=O | 93 | 57 | 24
18 | O=C(Nc1ccc(Cl)cc1Cl)C1=C(O)N(Cc2ccccc2)S(=O)(=O)c2ccc(F)cc21 | 98 | 39 | 3
19 | CN1C(C(=O)Nc2ccccc2)=C(O)c2cc(F)ccc2S1(=O)=O | 61 | 38 | 9
20 | Cc1ccc2c(c1)S(=O)(=O)N(C)C(C(=O)Nc1ccccc1)=C2O | 28 | 28 | 2
21 | CN1C(C(=O)Nc2ccc(Cl)cc2)=C(O)c2cc(Cl)ccc2S1(=O)=O | 18 | 23 | 6
22 | Cc1nc(NC(=O)C2=C(O)c3ccccc3S(=O)(=O)N2C)sc1C | 66 | 22 | 1
23 | CN1C(O)=C(C(=O)Nc2ccccc2)c2c(ccc3ccccc23)S1(=O)=O | 72 | 54 | 18

Row | Structure (SMILES) | inhibition [1] [%] | inhibition [2] [%] | inhibition [3] [%]
24 | CN1C(C(=O)Nc2ccccn2)=C(O)c2c(ccc3ccccc23)S1(=O)=O | 25 | -10 | 
25 | CN1C(C(=O)Nc2ccccn2)=C(O)c2c(c3ccccc3n2C)S1(=O)=O | 90 | 14 | 0
26 | Cc1cc2c(s1)C(C(=O)Nc1ccccn1)=C(O)N(C)S2(=O)=O | 82 | 53 | 15
27 | O=C(Nc1cccc(Cl)c1)C1=C(O)c2cc(Cl)ccc2SC1 | 54 | 26 | 31
28 | O=C(Nc1cccc(Cl)c1)C1=C(O)c2cc(Cl)ccc2[S+]([O-])C1 (stereo not drawn) | 76 | 17 | 0
29 | CN1C(O)=C(C(=O)Nc2nccs2)c2ccc(Cl)cc2S1(=O)=O | 99 | 66 | -8
30 | COc1ccc2c(c1)C(O)=C(C(=O)Nc1ccccc1)N(C)S2(=O)=O | -3 | -5 | -6
31 | CN1C(C(=O)Nc2ccccc2)=C(O)c2c(ccc3ccccc23)S1(=O)=O | 18 | -5 | 
32 | O=C(Nc1cccc(Cl)c1)C1=C(O)c2ccccc2[S+]([O-])C1 (stereo not drawn) | 38 | -2 | -2
33 | Cc1cnc(NC(=O)C2=C(O)N(C)S(=O)(=O)c3ccccc32)s1 | 66 | 18 | 3
34 | O=C(Nc1cccc(Cl)c1)C1=C(O)c2ccccc2SC1 | 83 | 75 | 19
35 | COc1ccc2c(c1)c1c(n2C)C(O)=C(C(=O)Nc2ccccn2)N(C)S1(=O)=O | 88 | 35 | 1
36 | CN1C(O)=C(C(=O)Nc2ccc(F)cc2F)c2cc(F)ccc2S1(=O)=O | 97 | 73 | 22
37 | Cc1ccc2c(c1)C(O)=C(C(=O)Nc1ncc(C)s1)N(C)S2(=O)=O | 24 | 14 | 0
38 | CN1C(C(=O)Nc2nccs2)=C(O)c2ccccc2S1(=O)=O | 51 | 17 | 
39 | Cc1cc2c(s1)S(=O)(=O)N(C)C(C(=O)Nc1nccs1)=C2O |  | 5 | 1
40 | Cc1cnc(NC(=O)C2=C(O)c3ccccc3S(=O)(=O)N2Cc2ccccc2)s1 | 42 | 10 | 3
41 | Cc1ccc2c(c1)/C(=C(\O)Nc1ccccn1)C(=O)N(C)C2=O | 73 | 62 | 22
42 | Cc1cc2c(o1)C(O)=C(C(=O)Nc1ncc(C)s1)N(C)S2(=O)=O | 1 | -7 | -8
43 | CN1C(C(=O)c2c[nH]c3ccccc23)=C(O)c2ccccc2S1(=O)=O | 24 | 3 | 13
44 | Cc1cnc(NC(=O)C2=C(O)c3ccc4ccccc4c3S(=O)(=O)N2C)s1 | 100 | 100 | 80
45 | CN1C(C(=O)Nc2ccccc2)=C(O)c2ccc3ccccc3c2S1(=O)=O | 88 | 64 | 4
46 | CN1C(C(=O)Nc2ccccc2)=C(O)c2ccccc2S1(=O)=O | 26 | 16 | -8

Row | Structure (SMILES) | inhibition [1] [%] | inhibition [2] [%] | inhibition [3] [%]
47 | COc1ccc2c(c1)c1c(n2C)C(O)=C(C(=O)Nc2nccs2)N(C)S1(=O)=O | 86 | 33 | 3
48 | CN1C(O)=C(C(=O)Nc2nccs2)c2cc3ccccc3cc2S1(=O)=O | 64 | 11 | -3
49 | O=C1/C(=C(/O)Nc2ccc(Cl)cc2Cl)c2cc(Cl)ccc2C(=O)N1Cc1ccccc1 | 100 | 84 | 6
50 | CN1C(C(=O)Nc2ccc(Cl)cc2)=C(O)c2ccc3ccccc3c2S1(=O)=O | 38 | 34 | 15
51 | Cc1ccc2c(c1)C(O)=C(C(=O)Nc1ccc(Cl)cc1)N(C)S2(=O)=O | 21 | -1 | 0
52 | O=C(Nc1ccc(Cl)cc1Cl)C1=C(O)N(C2CC2)S(=O)(=O)c2ccc(Cl)cc21 | 100 | 65 | 24
53 | COc1ccc2c(c1)c1c(n2C)C(O)=C(C(=O)Nc2ccccc2)N(C)S1(=O)=O | 79 | 23 | 6
54 | CN1C(O)=C(C(=O)Nc2ccc(Cl)cc2Cl)c2cc(F)ccc2S1(=O)=O | 100 | 94 | 40
55 | O=C(Nc1ccccn1)C1=C(O)c2cc(Cl)ccc2SC1 | 92 | 58 | 27
56 | Cc1cnc(NC(=O)C2=C(O)c3cc(F)ccc3S(=O)(=O)N2C)s1 | 56 | 21 | 2
57 | Cc1ccc2c(c1)S(=O)(=O)N(C)C(C(=O)Nc1ccccn1)=C2O | 45 | 29 | 18
58 | CN1C(O)=C(C(=O)Nc2ccc(Cl)cc2Cl)c2sc(Cl)cc2S1(=O)=O | 91 | 57 | 32
59 | Cc1cnc(NC(=O)C2=C(O)N(C)S(=O)(=O)c3cc(Cl)ccc32)s1 | 94 | 66 | 10
60 | Cc1cnc(NC(=O)C2=C(O)c3ccccc3SC2(C)C)s1 | 16 | 11 | 
61 | CN1C(C(=O)Nc2ccccc2)=C(O)c2c(c3cc(Cl)ccc3n2C)S1(=O)=O |  | 10 | 1
62 | Cc1ccc2c(c1)C(O)=C(C(=O)Nc1ccccn1)N(C)S2(=O)=O |  | 5 | -9
63 | COc1ccc2c(c1)C(O)=C(C(=O)Nc1ncc(C)s1)N(C)S2(=O)=O |  |  | -1
64 | CCn1c2c(c3ccccc31)S(=O)(=O)N(C)C(C(=O)Nc1nccs1)=C2O | 81 | -1 | 
65 | Cn1c(C(=O)Nc2ccccn2)c(O)c2ccccc2c1=O | 19 | -3 | 
66 | CN1C(C(=O)Nc2ccccn2)=C(O)c2c(c3cc(Cl)ccc3n2C)S1(=O)=O | 90 | 28 | 
67 | CN1C(O)=C(C(=O)Nc2ccccn2)c2cc(Cl)ccc2S1(=O)=O | 96 | 53 | 

From ChEMBL document CHEMBL1129978, “Effect of structural modification of enol-carboxamide-type nonsteroidal antiinflammatory drugs on COX-2/COX-1 selectivity” (J Med Chem, 1997)
